Assay outcomes: PubChem, The Scripps Research Institute Molecular Screening Center
Only some compounds are listed: those with a hit (about 3% of all), similar ones and a draw of the others.
HTR1A agonist: activates the human 5-HT1a serotonin receptor; AID 567; CHO 5-HT1a Ga15 NFAT-bla reporter, FRET ratio; 0% basal, 100% maximal reference agonist; actives 0.56% (n = 65,000); P08908; activation, % at 10 µM;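 active means activation above the screen-wide mean activation plus 3 SD, cut at about 19% in these data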
5HT1a antag: antagonists of human 5-HT1a serotonin receptor; P08908; CHO 5-HT1a Ga15 NFAT-bla reporter, antagonist mode; inhibition, % at 10 µM; actives 0.68% (n = 62,000);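 active means inhibition above the mean of all tested compounds plus 3 SD, cut at about 43% in these data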;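 further: receptor stimulated by 5-CT agonist at 100 nM near EC80; beta-lactamase reporter measured by ratiometric fluorescence of a cleavable substrate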
S1P1 ag-PAM: activates or potentiates agonism at human S1P1 receptor; activation, % at 9.5 µM; P21453; S1P1 CRE-bla cells, forskolin, beta-lactamase FRET, potentiator mode; S1P1 agonist co-added at EC20, 2 nM; 100% = saturating reference agonist, 0% = basal; actives 0.57% (n = 56,000);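 active means activation above a cutoff set at the mean activation of all tested compounds plus 3 SD, cut at about 54% in these data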;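 further: forskolin at 4 µM as EC80 and the EC20 agonist is SEW2871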
Target sequence (P21453 whole entry, looked up): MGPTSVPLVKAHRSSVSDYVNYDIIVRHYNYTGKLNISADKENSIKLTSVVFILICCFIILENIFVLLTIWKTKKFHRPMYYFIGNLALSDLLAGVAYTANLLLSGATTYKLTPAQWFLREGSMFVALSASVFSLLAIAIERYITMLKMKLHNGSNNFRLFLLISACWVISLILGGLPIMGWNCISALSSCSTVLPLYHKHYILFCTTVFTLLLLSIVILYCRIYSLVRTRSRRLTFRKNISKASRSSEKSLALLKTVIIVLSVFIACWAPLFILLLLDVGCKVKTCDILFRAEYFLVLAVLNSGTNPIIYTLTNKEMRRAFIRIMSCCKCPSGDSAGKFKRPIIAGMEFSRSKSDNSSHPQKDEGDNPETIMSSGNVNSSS
HTR1E antagonist: 5-HT1E (human) receptor antagonism | P28566 | CHO 5-HT1E Ga15 NFAT-bla reporter, FRET, antagonist | inhibition, % at 6 µM | actives 0.99% (n = 65,000);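 active means inhibition above a set limit, the mean inhibition across every tested compound plus 3 SD, cut at about 29% in these data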;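 further: signal is the 460 over 535 nm emission ratio of beta-lactamase substrate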
5HT1E ag: agonists of human 5-HT1E serotonin receptor. P28566. CHO 5-HT1E Ga15 NFAT-bla reporter, FRET; 0% DMSO wells, 100% control agonist wells. activation, % at 6 µM. actives 0.69% (n = 65,000). AID 574;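 active means activation above a set limit, the screen-wide mean activation plus 3 SD, cut at about 8.5% in these data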
S1P3 agonist: agonists of human S1P3 receptor; Q99500; S1P3 NFAT-BLA reporter cells, agonism, FRET ratio; relative to 1 µM S1P, basal subtracted; activation, % at 4.5 µM; actives 0.1% (n = 60,000); AID 373;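 active means activation above the screen-wide mean plus 3 SD, cut at about 4.5% in these data, passing the limit was not always enough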
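Measure – % activation relative to 1 µM S1P (100%), per plate · System – stable CHO line with human S1P3, Gα16, NFAT-BLA reporter · Timing – cells plated overnight, compound 4 h 37 °C, substrate 2 h RT · Technique – fluorescent BLA substrate, ex 405 nm, em 460/535 nm ratio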
A number is an active result; i = inactive; nt = no result shown.

SMILES	HTR1A agonist	5HT1a antag	S1P1 ag-PAM	HTR1E antagonist	5HT1E ag	S1P3 agonist
CCCCN=c1sc(C(=O)OC)cc(=O)n1CCCC	i	i	nt	i	i	nt
O=C(Nc1ccc(OC(F)F)c(Cl)c1)Nc1ccc2c(c1)OCO2	i	61	59	i	i	i
Cc1nn(-c2nc3ccccc3s2)c(C)c1Oc1ccccc1O	i	i	i	i	i	i
Cc1cccc(N2CCN(C(=O)CCn3c(=O)[nH]c4ccccc4c3=O)CC2)c1C	i	i	i	i	i	i
CCCC(=O)Nc1cnc(NC(=O)c2cccc(F)c2)cc1C	i	i	nt	i	i	nt
COc1ccc(-c2nc(-c3ccncc3)no2)cc1OC	i	i	106	i	i	i
CCCN(C(=O)c1cccs1)c1nnc(-c2ccncc2)s1	i	i	100.7	i	i	i
CCOC(=O)c1c(C)[nH]c(C(=O)COC(=O)c2oc3ccc(OC)cc3c2C)c1C	i	i	i	i	35	i
CCCCn1c(NC(=O)c2ccccc2)c(C#N)c2nc3ccccc3nc21	i	i	i	i	i	i
OC1CC(c2ccco2)NC2(CCCCC2)C1 (stereo not given)	i	i	nt	i	i	nt
CCSc1nnc(NC(=O)c2cccc(OCc3c(C)noc3C)c2)s1	i	i	nt	i	i	nt
CCn1c(CNC(=O)c2ccco2)nnc1SCC(=O)Nc1cc(C(F)(F)F)ccc1Cl	54	i	i	i	i	i
Cc1cccc(N(CC(=O)NC2CCCCC2)C(=O)CCC(=O)Nc2cc(C)ccn2)c1	i	i	i	i	i	i
O=C(CCn1nnc2ccccc21)Nc1nnc(Cc2ccc(F)cc2)s1	i	i	i	i	13	i
CCOc1ccc(-c2noc(-c3ccncc3)n2)cc1OCC	i	i	109	i	i	17
Cc1ccc(CNC(=O)CSc2ncccn2)cc1	i	i	nt	i	i	nt
COC(=O)c1nnn(-c2nonc2N)c1CSc1ccc(Cl)cc1	i	i	i	30	i	i
CC(=O)C(C(C)=O)C(NC(=O)c1cccnc1)(C(F)(F)F)C(F)(F)F	i	i	i	i	i	i
Nc1c(C(=O)NCc2ccc3c(c2)OCO3)c2nc3ccccc3nc2n1CCCN1CCOCC1	37	i	i	i	13	7.9
COC(=O)CCSCc1cn2cc(Cl)ccc2n1	i	i	i	i	i	i
CC1(C2(O)CC(c3ccccc3)ON2)CCCCC1 (stereo not given)	i	nt	i	37	i	i
CSC1=C(C#N)C(c2ccc(Cl)cc2)C2=C(CC(C)(C)CC2=O)N1 (stereo not given)	i	i	i	i	i	i
O=C(CSc1nnc(Cc2ccccc2)o1)Nc1ccc(Br)cn1	i	i	i	i	i	i
CCn1c(COc2ccccc2C)nnc1SCC(=O)CC(=O)Nc1ccccc1OC	i	i	i	i	i	i
OCc1cn(-c2ccccc2)nc1-c1ccc(-c2nn(-c3ccccc3)cc2CO)cc1	i	i	nt	i	i	nt
SMILES	HTR1A agonist	5HT1a antag	S1P1 ag-PAM	HTR1E antagonist	5HT1E ag	S1P3 agonist
COc1ccc(Oc2c(-c3ccc(O)cc3O)n[nH]c2C)cc1	i	i	i	i	i	i
COc1ccc(C2(O)CCN(CCCCOc3ccccc3)CC2)cc1	i	67	i	i	i	i
CCOc1nc(Nc2ccc(-c3nc4ccccc4o3)cc2)nc(N2CCOCC2)n1	i	i	i	i	i	i
CCOc1cc(S(=O)(=O)N2CCOCC2)ccc1F	i	i	i	i	i	i
COc1cccc(CSc2nnc(-c3ccco3)n2C)c1	i	i	i	i	i	i
COCCCn1c(SCc2cc(=O)[nH]c3ccccc23)nnc1-c1ccco1	i	i	i	i	i	i
CCOC(=O)c1ccc(N=c2sc(C(=O)OC)cc(=O)n2CCCN2CCOCC2)cc1	i	i	i	40	i	i
COc1ccc(OC)c(C2=Nn3c(nnc3-c3cccc(OC(C)C)c3)SC2)c1	i	i	i	38	i	i
CCOc1ccc(C2=Nn3c(nnc3-c3ccc(OC)cc3)SC2)cc1	i	i	i	39	i	i
Cc1cc(C)nc(SC2=CS(=O)(=O)c3ccccc32)n1	i	i	i	i	i	i
Cc1ccc(-c2nnc(SCC(=O)N3CC(C)CC(C)C3)o2)cc1C (stereo not given)	i	i	i	i	i	i
Cc1cc(NC(=O)CCC(=O)N(c2ccccc2)C(C(=O)NCC2CCCO2)c2cccnc2)no1 (stereo not given)	i	i	i	i	i	i
Cc1cc2c(cc(C(=O)OCC(=O)NCc3cccs3)n2C(C)C)o1	i	i	i	38	i	i
COc1ccc(S(=O)(=O)Nc2ccc(F)c(Cl)c2)cc1OC	i	i	nt	i	i	i
COc1ccc(OC)c(C2CC(=O)c3c([nH]c(C(=O)OC(C)C)c3C)C2)c1 (stereo not given)	i	71	i	87	i	i
CC(=O)N1CCc2cc(C(=O)CN3CCN(c4cccc(Cl)c4)CC3)ccc21	i	i	i	i	25.9	i
COc1cc2c(cc1OC)CN(C(=O)COc1ccc(C#N)cc1)CC2	i	i	i	i	i	i
CSc1oc(-c2ccccc2)nc1S(=O)(=O)c1ccc(C)cc1	i	i	i	i	i	i
COc1ccc(OC)c(NC(=O)C2CCCCC2C(=O)O)c1 (stereo not given)	i	i	i	i	15	i
CCCCn1c(NC(=O)c2ccc(F)cc2)c(C#N)c2nc3ccccc3nc21	29	i	i	i	9.1	4.7
O=C(Oc1ccccc1)c1c(Cl)cccc1P(=O)(O)O	i	nt	i	i	i	i
Cc1csc(=Nc2ccc(S(=O)(=O)N3CCOCC3)cc2)n1Cc1ccco1	i	i	i	i	i	i
COc1ccc(N2CC(C)Cn3c2nc2c3c(=O)n(CCc3ccccc3)c(=O)n2C)cc1 (stereo not given)	i	i	i	i	12	i
Cc1ccc(CNC(=O)C2c3ccccc3C(=O)N3CCc4ccccc4C23)o1 (stereo not given)	i	i	i	i	i	i
Cc1ccc2nc3c(cc(C#N)c(=O)n3-c3nccs3)c(=O)n2c1	58.9	i	i	i	13.3	12.0
CCOC(=O)Cn1c(C)nc2ccccc21	i	i	nt	i	i	i
Cc1ccccc1OCCCN1CCCC1	i	i	i	i	i	i
COC(=O)C1CCN(C(=O)C(C)Oc2ccc(Cl)cc2Cl)CC1 (stereo not given)	89.8	i	nt	i	i	nt
CCOC(=O)N1CCN(C(=O)c2ccc(Cn3c(=S)[nH]c4cc5c(cc4c3=O)OCO5)cc2)CC1	i	i	nt	29	i	nt
Cc1cccc(N2CCN(C(=O)COc3cc(=O)n(C)c4ccccc34)CC2)c1C	i	i	i	i	13	i
